In data set [1] the test system is HCT-116. The data set can be described thus: Downregulation of SF3 mRNA expression in human HCT-116 cells at 2.6 uM incubated for 4 hrs by qRT-PCR analysis. The format is functional, cell-based. A general note: In qPCR the cycle at which signal appears reflects the starting amount.
For data set [2], the system named is HCT-116. The data set can be described thus: Downregulation of PLK-1 mRNA expression in human HCT-116 cells at 100 to 500 nM incubated for 24 hrs by qRT-PCR analysis. The format is functional, cell-based. Conditions: dose 100-500 nM. A digest of the protocol: (§1)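 HCT-116 cells in supplemented McCoy's 5a with 0.5% DMSO, treated 24 h at 100, 250 or 500 nM; untreated cells as control. Total RNA isolated, 1 µg DNase I-treated, reverse transcribed. qPCR on 5 ng cDNA with 2.5 µM each primer, 40 cycles of 95 °C 30 s, 55 °C 60 s, 72 °C 60 s. Splice-event primers for intron retention or exon skipping; SF2 primers measure total expression. 2^-CT method relative to GAPDH, untreated set at 1.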

The test system of data set [3] is SF3B1 pre-mRNA. The data set can be described thus: Modulation of splicing in SF3B1 pre-mRNA in human HCT-116 cells assessed as intron 13 retention level at 2.6 uM incubated for 4 hrs by qRT-PCR analysis. The format is functional, cell-based. Conditions: filed as modulator. A digest of the protocol: (§2)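 HCT-116 cells in supplemented McCoy's 5a, compound added from DMSO stock to a final 0.5% DMSO, 4 h at a single standardized concentration per analogue. Total RNA isolated and DNase-treated (1 µg). qPCR used 2.5 µM each primer on 5 ng cDNA, 40 cycles. Intron retention was computed by the 2^-CT method relative to GAPDH and expressed versus untreated cells set to 1.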

Data set [4] concerns SF3B2 pre-mRNA. Put plainly: Modulation of splicing in SF3B2 pre-mRNA in human HCT-116 cells assessed as intron 10 retention at 100 to 500 nM incubated for 24 hrs by qRT-PCR analysis. It counts as functional, cell-based. The settings on record: dose 100-500 nM. A digest of the protocol: (§3)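 HCT-116 cells in supplemented McCoy's 5a with 0.5% final DMSO were treated for 24 h at 100, 250 or 500 nM. Total RNA isolated and DNase-treated (1 µg). qPCR used 2.5 µM each primer on 5 ng cDNA, 40 cycles. Intron retention was computed by the 2^-CT method relative to GAPDH and expressed versus untreated cells set to 1.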

Data set [5] relates to DNAJB1 pre-mRNA. Put plainly: Modulation of splicing in DNAJB1 pre-mRNA in human HCT-116 cells assessed as intron 2 retention level at 2.6 uM incubated for 4 hrs by qRT-PCR analysis. Conditions: filed as modulator. The format is functional, cell-based.
For data set [6], the system named is HCT-116. Put plainly: Downregulation of SF2 mRNA expression in human HCT-116 cells at 100 to 500 nM incubated for 24 hrs by qRT-PCR analysis. It counts as functional, cell-based. Conditions: dose 100-500 nM. A digest of the protocol:
as §1

In data set [7] the test system is HCT-116. Put plainly: Cytotoxicity against human HCT-116 cells assessed as reduction in cell viability at 2.6 uM incubated for 4 hrs by MTS assay. The format is toxicity, cell-based. The settings on record: hct-116, 4 h.
The subject of data set [8] is SF3A3 pre-mRNA. Put plainly: Modulation of splicing in SF3A3 pre-mRNA in human HCT-116 cells assessed as intron 5 retention at 100 to 500 nM incubated for 24 hrs by qRT-PCR analysis. The format is functional, cell-based. The settings on record: filed as modulator, dose 100-500 nM. A digest of the protocol:
as §1

Data set [9] is described as follows: Cytotoxicity against human HCT-116 cells assessed as cell growth inhibition incubated for 72 hrs by MTS assay. It counts as toxicity, cell-based. A digest of the protocol:
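HCT-116 cells (ATCC; split every other day, no more than five generations, mycoplasma-tested) plated at 5 × 10³ cells/well in supplemented McCoy's 5a and grown 24 h at 37 °C, 5% CO₂. Compound added from DMSO (0.5% DMSO final) for 72 h. Cells washed with PBS, MTS reagent added for 2 h at 37 °C, A490 read against A690. GI₅₀ fitted from dose curves of 3 biological replicates.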

Data set [10] concerns SF3A1 pre-mRNA. Put plainly: Modulation of splicing in SF3A1 pre-mRNA in human HCT-116 cells assessed as intron 6 retention level at 2.6 uM incubated for 4 hrs by qRT-PCR analysis. It counts as functional, cell-based. Conditions: filed as modulator.
Data set [11] deals with HCT-116. Put plainly: Effect on AURKA mRNA expression in human HCT-116 cells at 100 to 500 nM incubated for 24 hrs by qRT-PCR analysis. It counts as functional, cell-based. The settings on record: dose 100-500 nM. A digest of the protocol:
as §1

The test system of data set [12] is SF3B2 pre-mRNA. The data set can be described thus: Modulation of splicing in SF3B2 pre-mRNA in human HCT-116 cells assessed as intron 10 retention level at 2.6 uM incubated for 4 hrs by qRT-PCR analysis. It counts as functional, cell-based. Conditions: filed as modulator. A digest of the protocol: as §2
In data set [13] the test system is HCT-116. Put plainly: Cytotoxicity against human HCT-116 cells assessed as reduction in cell viability at 500 nM incubated for 24 hrs by MTS assay. It counts as toxicity, cell-based. Conditions: hct-116, 24 h, 0.5 µM. A digest of the protocol: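 HCT-116 cells plated at 5 × 10³ cells/well in supplemented McCoy's 5a and grown 24 h at 37 °C, 5% CO₂. Compound given at 500 nM, the top dose of the 24 h splicing series, in 0.5% DMSO for 24 h. Cells washed with PBS, MTS reagent added for 2 h at 37 °C, A490 read against A690.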
In general terms: Formazan colour is commonly taken as a measure of viable cells.

The subject of data set [14] is DNAJB1 pre-mRNA. The data set can be described thus: Modulation of splicing in DNAJB1 pre-mRNA in human HCT-116 cells assessed as intron 2 retention at 100 to 500 nM incubated for 24 hrs by qRT-PCR analysis. The format is functional, cell-based. The settings on record: dose 100-500 nM. A digest of the protocol: as §1
Data set [15] has as its system SF3A3 pre-mRNA. Put plainly: Modulation of splicing in SF3A3 pre-mRNA in human HCT-116 cells assessed as intron 5 retention level at 2.6 uM incubated for 4 hrs by qRT-PCR analysis. The format is functional, cell-based. Conditions: filed as modulator.
Data set [16] deals with SF3B1 pre-mRNA. The data set can be described thus: Modulation of splicing in SF3B1 pre-mRNA in human HCT-116 cells assessed as intron 13 retention level at 42 nM incubated for 4 hrs by qRT-PCR analysis. The format is functional, cell-based. Conditions: filed as modulator. A digest of the protocol:
as §2

For data set [17], the system named is SF3A1 pre-mRNA. The data set can be described thus: Modulation of splicing in SF3A1 pre-mRNA in human HCT-116 cells assessed as intron 6 retention level at 42 nM incubated for 4 hrs by qRT-PCR analysis. It counts as functional, cell-based. The settings on record: filed as modulator.
Data set [18] concerns DNAJB1 pre-mRNA. Put plainly: Modulation of splicing in DNAJB1 pre-mRNA in human HCT-116 cells assessed as reduction in intron 2 retention level at 100 to 500 nM incubated for 24 hrs by qRT-PCR analysis. Conditions: filed as modulator, dose 100-500 nM. The format is functional, cell-based. A digest of the protocol: as §1
Data set [19] concerns DNAJB1 pre-mRNA. The data set can be described thus: Modulation of splicing in DNAJB1 pre-mRNA in human HCT-116 cells assessed as intron 2 retention level at 42 nM incubated for 4 hrs by qRT-PCR analysis. The settings on record: filed as modulator. It counts as functional, cell-based.
The test system of data set [20] is SF3B2 pre-mRNA. Put plainly: Modulation of splicing in SF3B2 pre-mRNA in human HCT-116 cells assessed as increase in intron 10 retention level incubated for 24 hrs by qRT-PCR analysis. The format is functional, cell-based. Conditions: filed as modulator, dose 100-500 nM. A digest of the protocol: as §3
In data set [21] the test system is AURKA pre-mRNA. The data set can be described thus: Modulation of splicing in AURKA pre-mRNA in human HCT-116 cells assessed as effect on exon 4 skipping at 42 nM incubated for 4 hrs by qRT-PCR analysis. The settings on record: filed as modulator. The format is functional, cell-based.
For data set [22], the system named is SF3B1 pre-mRNA. The data set can be described thus: Modulation of splicing in SF3B1 pre-mRNA in human HCT-116 cells assessed as increase in intron 13 retention level incubated for 24 hrs by qRT-PCR analysis. The format is functional, cell-based. Conditions: filed as modulator, dose 100-500 nM. A digest of the protocol:
as §3

For data set [23], the system named is SF3B2 pre-mRNA. Put plainly: Modulation of splicing in SF3B2 pre-mRNA in human HCT-116 cells assessed as intron 10 retention level at 42 nM incubated for 4 hrs by qRT-PCR analysis. Conditions: filed as modulator. The format is functional, cell-based. A digest of the protocol: as §2
Data set [24] deals with SF3A3 pre-mRNA. The data set can be described thus: Modulation of splicing in SF3A3 pre-mRNA in human HCT-116 cells assessed as intron 5 retention level at 42 nM incubated for 4 hrs by qRT-PCR analysis. Conditions: filed as modulator. The format is functional, cell-based.
Data set [25] relates to HCT-116. Put plainly: Cytotoxicity against human HCT-116 cells assessed as reduction in cell viability at 42 nM incubated for 4 hrs by MTS assay. It counts as toxicity, cell-based. Conditions: hct-116, 4 h, 0.042 µM.

SMILES strings stand for the structures. Activity calls are given as the source filed them. The calls are words filed in the database; no cut-off is given here.

As usually defined, the GI50 is the concentration that inhibits growth by half.

In the case of `CC[C@H](OC)[C@@H](C)[C@H]1O[C@@H]1[C@@H](O)[C@H](C)/C=C/C=C(\C)[C@H]1OC(=O)C[C@@H](O)CC[C@@](C)(O)[C@@H](OC(C)=O)/C=C/[C@@H]1C`, the outcome in data set [1], in [2], in data set [8] and in [11] was Active. Besides, the Activity in data set [3] was less than 3; in [5] it was more than 3; in [7], “Non-Toxic”; in [10], more than 3; in data set [12], more than 3; in [13], “Non-Toxic”. In [15], the Activity was less than 3. The outcome in [4], in data set [6] and in [14] was inactive. Moreover, the GI50 at 72 h in data set [9] came to 143 nM.

For `CC[C@H](OC)[C@@H](C)[C@H]1O[C@@H]1[C@@H](O)[C@H](C)/C=C/C=C(\C)[C@H]1OC(=O)C[C@H](O)CC[C@@](C)(O)[C@@H](OC(C)=O)/C=C/[C@@H]1C`, the Activity is less than 3 in data set [16]; more than 3 in data set [17]; more than 3 in data set [19]; “Dose-Dependent Effect” in data set [20]; “Non-Toxic” in data set [13]; “Dose-Dependent Effect” in [22]. For the same molecule, the Activity is more than 3 in [23], less than 3 in [24] and “Non-Toxic” in data set [25]. Moreover, the outcome in [2] and in data set [6] was inactive. Also, the result in [18] and in data set [21] was Active. Further, the 50% growth inhibitory concentration (GI50) at 72 h in data set [9] turned out to be 2.2 nM.

The values above are taken from ChEMBL document CHEMBL5338772, “Stereochemical Control of Splice Modulation in FD-895 Analogues” (J Med Chem, 2023).
